According to paper PMC4714953 (Antiviral therapy, 2015):
Read-outs that look alike come from different tables or passages of the source.

Columns and labels:
[1] = rat, dog and rhesus monkey; cited from earlier work
HCV RNA = assay: Decline of HCV RNA in patients on vaniprevir; type: in vivo; conditions: genotype 1 chronic HCV patients
[2] = chimpanzees, 10 mg/kg oral, cited from earlier work
[3] = Hepatic vaniprevir concentration by core needle biopsy; type: in vivo, human; conditions: for concentration at 12 h / Kp at 6 h: human, liver, oral, mean; for concentration at 12 h: Liver concentration C12h, mean (one subject), 12 h post-dose day 4; for Kp at 6 h: Liver:plasma ratio C6h, 6 h post-dose day 4
Method in brief: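 Genotype 1 chronic HCV patients (n=3), non-cirrhotic, treatment-experienced, fixed sequence: 600 mg twice daily days 1–3 and a single dose on day 4, then after at least 30 days off drug, 300 mg on the same schedule. Ultrasound-guided core needle biopsy of the right hepatic lobe 6 or 12 h after the day-4 dose. Tissue weighed, stored at −70°C, homogenized in human EDTA plasma, extracted liquid–liquid at acidic pH, then LC-MS/MS (0.1–200 µg/g). Liver/plasma ratio calculated.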

[4] = Plasma vaniprevir pharmacokinetics; type: in vivo, human; conditions: for AUC(0-t) / Cmax / Tmax / half-life / concentration at 12 h: human, plasma, oral
Method in brief: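 Same patients and fixed-sequence regimen: 600 mg then 300 mg twice daily days 1–3, single dose on day 4, at least 30-day washout between periods. Day-4 plasma over the 12-h dosing interval. LC-MS/MS, linear 1–1,000 ng/ml, CV under 10%, accuracy within ±10.0%. AUC0–12, Cmax, C12h, Tmax and t½ derived using nominal times. Tmax as median (min–max), t½ as harmonic mean ±pseudo sd.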

[5] = cited from earlier work; for AUC0–12: plasma
[6] = system: liver organic anion-transporting polypeptides; conditions: cited from earlier work
[7] = 300 mg to 600 mg twice daily, day 4

CC[C@@H]1C[C@]1(NC(=O)[C@@H]1C[C@@H]2CN1C(=O)[C@H](C(C)(C)C)NC(=O)OCC(C)(C)CCCCc1cccc3c1CN(C3)C(=O)O2)C(=O)NS(=O)(=O)C1CC1 [vaniprevir]
Liver concentrations at 24 h post-dose [1]: 200 to 600 nM
Decline of HCV RNA by day 2 (HCV RNA; 300 mg twice daily): approximately 3 log
Decline of HCV RNA by day 2 (HCV RNA; 600 mg twice daily): approximately 4 log
Maximum liver concentration ([2]; reached at 12 h after dosing): 31 µM
Plasma AUC0–24 [2]: 5.2 µM/h
concentration at 12 h ([3]; 300 mg, 300 mg twice daily): 29400 nM
Kp at 6 h ([3]; 300 mg, 300 mg twice daily): 166
concentration at 12 h ([3]; 600 mg, 600 mg twice daily): 53700 nM
Kp at 6 h ([3]; 600 mg, 600 mg twice daily): 67.3
Hepatic concentrations, 600 mg versus 300 mg twice daily regimen ([3]; mean liver concentrations at 6 and 12 h post-dose): twofold higher
Increase in plasma AUC0–12 with a twofold increase in dose [4, 7]: approximately fivefold
Increase in plasma C12h with a twofold increase in dose [4, 7]: approximately sevenfold
Increase in plasma Cmax with a twofold increase in dose [4, 7]: approximately fivefold
AUC(0-t) ([4]; 300 mg): 10.6 µM·h
Cmax ([4]; 300 mg): 2600 nM
Tmax ([4]; 300 mg): 2 h
half-life ([4]; 300 mg): 6.3 ± 1.4 h
concentration at 12 h ([4]; 300 mg, C12 h, plasma trough, day 4, 300 mg twice daily, n=3, arithmetic mean ±SD [CV%]): 160 nM
concentration at 12 h ([4]; 300 mg, Plasma concentration C12h, mean, mean (one subject, Table 1), 300 mg twice daily, 12 h post-dose day 4): 120 nM
AUC(0-t) ([4]; 600 mg): 59.5 µM·h
Cmax ([4]; 600 mg): 13500 nM
Tmax ([4]; 600 mg): 3 h
half-life ([4]; 600 mg): 3.6 ± 1 h
concentration at 12 h ([4]; 600 mg, C12 h, plasma trough, day 4, 600 mg twice daily, n=3, arithmetic mean ±SD [CV%]): 1110 nM
concentration at 12 h ([4]; 600 mg, Plasma concentration C12h, mean, mean (one subject, Table 1), 600 mg twice daily, 12 h post-dose day 4): 190 nM
Plasma vaniprevir Tmax ([5]; humans): 1.5 to 3 h
AUC0–12 ([5]; 300 mg twice daily): 5.15 µM/h
AUC0–12 ([5]; 600 mg twice daily): 23.36 µM/h
Liver organic anion-transporting polypeptides transport in vitro [6]: saturated at high concentrations
